Screens as filed in PubChem BioAssay.
PfGluPho inh = PfG6PD (Plasmodium falciparum) enzyme inhibition; inhibition, % at 20 µM; PfGluPho enzyme, NADPH resazurin-diaphorase fluorescence; 350,000 compounds, 0.78% hits; AID 504690;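 active means inhibition reaching at least a set limit at 20 µM in the primary screen, cut at about 59% in these data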;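 further: 0% = DMSO wells with substrate and 100% = DMSO wells lacking glucose-6-phosphate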
ABHD5-PLIN5 inh = inhibitors of human ABHD5-perilipin-5 interaction | Split G. princeps luciferase complementation, luminescence, 4 h | inhibition, % at 4 µM | 360,000 compounds, 0.78% hits | Q00G26+Q8WTS1 | AID 602281;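 active means inhibition above the mean inhibition across every tested compound plus 3 SD, cut at about 22% in these data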;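 further: 0% = DMSO only wells and the 100% control is not disclosed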
Target sequence (Q00G26 whole entry, looked up): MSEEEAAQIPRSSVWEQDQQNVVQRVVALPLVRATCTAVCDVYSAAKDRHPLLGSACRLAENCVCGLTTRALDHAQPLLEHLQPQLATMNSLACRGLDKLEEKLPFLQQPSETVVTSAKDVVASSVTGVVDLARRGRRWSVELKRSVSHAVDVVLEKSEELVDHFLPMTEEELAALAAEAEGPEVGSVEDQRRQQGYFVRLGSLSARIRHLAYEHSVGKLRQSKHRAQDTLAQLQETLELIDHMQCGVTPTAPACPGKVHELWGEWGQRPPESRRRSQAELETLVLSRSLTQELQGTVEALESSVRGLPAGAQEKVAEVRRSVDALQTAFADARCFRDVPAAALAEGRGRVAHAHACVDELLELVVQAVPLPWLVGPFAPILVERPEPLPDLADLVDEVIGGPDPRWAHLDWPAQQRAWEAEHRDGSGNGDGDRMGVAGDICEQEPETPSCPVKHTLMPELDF
Target sequence (Q8WTS1 whole entry, looked up): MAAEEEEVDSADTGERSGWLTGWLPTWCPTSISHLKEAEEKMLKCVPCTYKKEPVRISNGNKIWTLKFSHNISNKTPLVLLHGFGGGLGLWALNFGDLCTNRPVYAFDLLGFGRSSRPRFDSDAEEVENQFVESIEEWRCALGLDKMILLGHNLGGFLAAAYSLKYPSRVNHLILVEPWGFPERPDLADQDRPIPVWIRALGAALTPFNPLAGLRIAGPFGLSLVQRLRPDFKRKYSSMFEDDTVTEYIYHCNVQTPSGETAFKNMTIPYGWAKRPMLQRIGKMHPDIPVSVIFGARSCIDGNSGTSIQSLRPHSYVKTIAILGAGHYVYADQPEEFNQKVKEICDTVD
HKDC1 inh = blocks human hexokinase HKDC1 activity; Q2TB90; inhibition, % at 20 µM; recombinant HKDC1, G6PDH/diaphorase resazurin coupled fluorescence; 340,000 compounds, 0.16% hits;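 active means inhibition above about 35% when tested at 20 µM, limit read from the data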;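 further: plate controls were DMSO wells with enzyme for no effect and DMSO wells lacking enzyme for full effect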
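test system = in-house recombinant HK5 (HKDC1) enzyme | amount = HKDC1 at 5 µg/mL | control set = DMSO-enzyme wells negative, buffer-substituted wells positive | compound = one dose of 20 µM, 1% DMSO | schedule = reaction time 90 min, room temperature, protected from light | technique = resorufin fluorescence at 613 nm | reagent = glucose with 1 mM ATP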
Exocytosis inh = lytic granule exocytosis inhibition | inhibition, % at 10 µM | TALL-104 LAMP-1 surface exposure, flow cytometry; cells stimulated with thapsigargin and PMA | AID 651702 | 360,000 compounds, 0.66% hits;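 active means inhibition above about 55%, limit read from the data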
PfG6PD confirm = confirmation of Plasmodium falciparum G6PD inhibitors; shares compounds with PfGluPho inh; inhibition, % at 20 µM; 2,400 compounds, 34% hits; recombinant PfGluPho, NADPH-diaphorase-resazurin fluorescence;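 active means inhibition of at least 50% at 20 µM in any single replicate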;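 further: 0% = DMSO with substrate and 100% = DMSO lacking glucose-6-phosphate substrate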
Diaphorase 10uM = counter-screen for P. falciparum G6PD inhibitors: diaphorase inhibitors, oxidizers | AID 504862 | inhibition, % at 20 µM | diaphorase-coupled resazurin reduction, fluorescence, NADPH 10 uM | shares compounds with PfGluPho inh | 820 compounds, 39% hits;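 active means average inhibition reaching 50% or more with the compound at 20 µM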;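 further: resorufin red fluorescence formed as diaphorase reduces resazurin using NADPH; 0% = DMSO with enzyme and 100% = DMSO without enzyme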
Diaph ctr 30uM = counter-screen for P. falciparum G6PD inhibitors: diaphorase inhibitors, oxidizers; shares compounds with PfGluPho inh; Diaphorase/resazurin coupled assay, resorufin fluorescence, 30 uM NADPH; inhibition, % at 20 µM; 820 compounds, 29% hits;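 active means inhibition averaging 50% or more, tested at 20 µM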;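 further: 0% = DMSO with enzyme and 100% = DMSO wells lacking diaphorase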
Starred values were filed as active, the others as inactive; nt = not tested or not shown; ! = a repeat was not active. Most compounds without a hit are left out; they make up all but 2.2% or so of the library.

SMILES	PfGluPho inh	ABHD5-PLIN5 inh	HKDC1 inh	Exocytosis inh	PfG6PD confirm	others
Cc1cc(C)nc(NNS(=O)(=O)c2ccc(Cl)cc2)n1	59*	-13	1	-2	13
CCOc1cccc(C(=O)Nc2ccc(S(=O)(=O)Nc3cc(C)on3)cc2)c1	-8	-2	0	-4	nt
O=C1CCN(c2ccccc2)N1	119*	-28	15	7	109*	Diaphorase 10uM=16;Diaph ctr 30uM=8
N#Cc1ccc(C(=O)OCC(=O)N2CCCC2)cc1	7	-5	-8	1	nt
CN(C)c1ccc(/C=N/NC(=O)CCc2nc3ccccc3[nH]2)cc1	2	0	6	-3	nt
CCOC(=O)c1cnc2ccc(OC)cc2c1Nc1ccc2c(c1)OCCO2	51	10	4	3	nt
O=C1C(Cl)=C(NCCc2ccccc2)C(=O)N1CCc1ccccc1	7	-9	-4	2	nt
COc1ccc(-n2cnc(=S)[nH]c2=S)cc1	75*	10	-18	0	7
CC(C)C(=O)Nc1nnc(SCC(=O)NC2CCCC2)s1	-7	-6	-8	-5	nt
Cc1cc2[nH]c3c4ccccc4nc(C)c3c2cc1C	75*	7	4	28	8
COc1cc(C=C2C(=O)c3ccccc3C2=O)ccc1O	-12	18	-1	6	nt
CCn1c(=O)n(CC)c2cc(N3CCCC3)c(NC(=O)c3cccc(C)c3)cc21	71*	4	2	-8	84*	Diaphorase 10uM=-10;Diaph ctr 30uM=9
Cc1ccc(NC2=C(NC(=O)c3ccccc3)C(=O)c3ccccc3C2=O)cc1Cl	86*	-12	27	23	63*	Diaphorase 10uM=31;Diaph ctr 30uM=18
Cc1ccc(NC(=O)c2ccc(-n3cccn3)c([N+](=O)[O-])c2)cc1C	77*	-3	-2	-1	16
Cc1cc(C(=O)Nc2nnc(C(F)(F)F)s2)cs1	119*	-2	0	-7	82*	Diaphorase 10uM=77*;Diaph ctr 30uM=72*
Nc1nonc1-n1nnc(C(=O)N/N=C/c2cccc(F)c2)c1-c1ccc2c(c1)OCO2	106*	-16	1	1	85*	Diaphorase 10uM=75*;Diaph ctr 30uM=65*
O=C(c1ccc(Cn2c(=S)[nH]c3ccccc3c2=O)cc1)N1CCN(c2ccccn2)CC1	6	5	-5	-12	nt
CCOCCCNc1ncnc2c1nc1n2CCCC1	10	-4	-5	4	nt
Brc1ccc2nc(-c3c[nH]c4ccccc34)cn2c1	93*	0	0	-3	32
CCOc1ccc(/C=C/C(=O)c2cc(Br)ccc(=O)c2O)cc1	-3	19	2	3	nt
O=[N+]([O-])c1ccc(Nc2cccc3c2[nH]c2c(-c4ccccc4)nccc23)c([N+](=O)[O-])c1	84*	-4	9	-11	26
COc1ccccc1NC(=O)C(C)N(C)CC(=O)Nc1cccc2ccccc12 (configuration not stated)	8	-1	0	5	nt
CCCN(CC(=O)Nc1ccccc1C)C(=O)CC(NC(=O)c1ccccc1)c1ccccc1 (configuration not stated)	-7	-5	4	18	nt
Oc1ccc(N2CCN(c3nc(-c4cccs4)nc4ccccc34)CC2)cc1	60*	4	9	7	6
Cc1ccc(C)c(CN2C(=O)COc3ccc(C(=O)c4ccccc4C(=O)O)cc32)c1	61*	-11	4	-2	40
SMILES	PfGluPho inh	ABHD5-PLIN5 inh	HKDC1 inh	Exocytosis inh	PfG6PD confirm	others
Cc1c(NC(=O)CSc2nccn2C)c(=O)n(-c2ccccc2)n1C	3	-2	-2	-1	nt
COC(=O)c1ccccc1C(=O)c1ccc2c(c1)NC(=O)CO2	68*	-1	1	0	35
COc1ccccc1CCNC(=O)c1cc(COc2cccc(C(F)(F)F)c2)on1	17	-18	-1	11	nt
Clc1ss/c(=N\c2ccccn2)c1Cl	64*	-7	-7	-2	-6
Oc1ccc(N2CCN(CC(O)c3ccccc3)CC2)cc1 (configuration not stated)	80*	7	7	-9	26
CCC(=O)Nc1cccc(C(=O)c2ccc(C)c(C)c2)c1	6	-6	-2	-2	nt
Cc1ccc(S(=O)(=O)Nc2ccc3[nH]c(=O)[nH]c3c2)c(C)c1	49	0	11	1	20
COCC(=O)OCC(=O)N1N=C(c2ccc(Cl)cc2)CC1c1ccco1 (configuration not stated)	7	7	-4	2	nt
Cc1ccc(C)c2c1cc(C)c1nnc(SCC(=O)c3cccs3)n12	60*	-3	3	-1	36
O=C(CCCc1c[nH]c2ccccc12)N[C@@H](Cc1c[nH]c2ccccc12)C(=O)O	-23	5	-1	-3	nt
